Active and inactive are the calls of the source. No cut-off for these calls is given here.
How the values were obtained:
[1] = Cytotoxicity against human SPCA2 cells after 2 days by MTT assay; assay type: functional, cell-based; conditions: SPCA2, 48 h
Summary of the method: (§1)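 Cells grown in medium with 10% heat-inactivated FBS at 37 C under 5% CO2. Compounds dissolved in medium with 1% DMSO; controls received 1% DMSO. After 2 days, MTT (10 mg/mL) added for 4 h, formazan dissolved in DMSO and absorbance read at 570/630 nm. Survival taken relative to negative control; IC50 by Bliss method (n = 5), at least three independent experiments.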

[2] = tested on: NCI-H460; assay: Cytotoxicity against human NCI-H460 cells after 2 days by MTT assay; assay type: functional, cell-based; conditions: NCI-H460, 48 h; summary of the method: as §1
[3] = Cell cycle arrest in human T24 cells assessed as reduction in Cyclin D1 level after 24 hrs by Western blotting analysis; assay type: functional, cell-based; conditions: T-24
Summary of the method: (§2)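 T24 cells treated at […] for 24 h and lysed in ice-cold RIPA buffer with protease inhibitors and NaF. Protein measured by Bradford; 30 micrograms per lane run on 12% SDS-PAGE and transferred to PVDF. Blocked 2 h at room temperature, primary antibody overnight at 4 C, HRP secondary (1:2000) 1 h, chemiluminescence detection.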

[4] = Cell cycle arrest in human T24 cells assessed as increase in p27 level after 24 hrs by Western blotting analysis; assay type: functional, cell-based; conditions: T-24; summary of the method: as §2
[5] = tested on: T-24; assay: Induction of apoptosis in human T24 cells assessed as increase in caspase-3 protein expression at 20 uM after 6 to 24 hrs by Western blotting analysis; assay type: functional, cell-based
[6] = tested on: T-24; assay: Induction of apoptosis in human T24 cells assessed as reduction in cellular volume after 24 hrs by Hoechst 33258 staining-based fluorescence microscopic analysis relative to control; assay type: functional, cell-based
Summary of the method: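 T24 cells on cover slips exposed 24 h at 5, 10 and 20 µM, with untreated cells as control. Fixed in 4% paraformaldehyde for 10 min, washed with PBS and stained with Hoechst 33258 for 5 min. Nuclei were viewed by fluorescence microscopy at 350 nm excitation and 460 nm emission.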

[7] = tested on: T-24; assay: Induction of apoptosis in human T24 cells assessed as cell budding at 5 to 20 uM after 24 hrs by AO/EB staining-based fluorescence microscopic analysis relative to control; assay type: functional
[8] = Cell cycle arrest in human T24 cells assessed as accumulation at G1 phase at 5 uM after 48 hrs by Rnase A/propidium iodide staining-based flow cytometry (reference value: 34.43%); assay type: functional; conditions: T-24
Summary of the method: (§3)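 T24 cells exposed to […] for 48 h, washed with ice-cold PBS, then fixed and permeabilized overnight in ice-cold 70% ethanol. RNase A (100 mg/mL) treatment at 37 C for 30 min, then PI staining (1 mg/mL) in the dark at 4 C for 30 min. Flow cytometry gave the percentage of cells in G1, S and G2 phase.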

[9] = Induction of apoptosis in human T24 cells assessed as caspase-9 upregulation at IC50 after 24 hrs by qRT-PCR analysis relative to control; assay type: functional, cell-based; conditions: T-24
[10] = Cell cycle arrest in human T24 cells assessed as increase in p21 level after 24 hrs by Western blotting analysis; assay type: functional, cell-based; conditions: T-24; summary of the method: as §2
[11] = tested on: T-24; assay: Induction of apoptosis in human T24 cells assessed as fragmented nuclei after 24 hrs by Hoechst 33258 staining-based fluorescence microscopic analysis relative to control; assay type: functional, cell-based
Summary of the method: (§4)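 T24 cells on cover slips treated at […] for 24 h; untreated cells as control. Fixed in 4% paraformaldehyde for 10 min, PBS washes, Hoechst 33258 for 5 min. Nuclei imaged by fluorescence microscopy, excitation 350 nm, emission 460 nm.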

[12] = Induction of apoptosis in human T24 cells assessed as cytC upregulation after 24 hrs by qRT-PCR analysis; assay type: functional, cell-based; conditions: T-24
Summary of the method: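 T24 cells treated at […] for 24 h before RNA extraction. SYBR Green qRT-PCR with 500 nM primers: 2 min at 50 C, 10 min at 95 C, then 40 cycles of 15 s at 95 C and 1 min at 60 C. Expression by the ΔCt method against actin, normalized to untreated cells; run in triplicate.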

[13] = tested on: T-24; assay: Induction of apoptosis in human T24 cells assessed as early apoptotic cells at 10 uM after 24 hrs by annexin-V-FITC/propidium iodide staining-based flow cytometry (reference value: 2.74%); assay type: functional
[14] = Induction of apoptosis in human T24 cells assessed as cytC upregulation at IC50 after 24 hrs by qRT-PCR analysis relative to control; assay type: functional, cell-based; conditions: T-24
[15] = Cell cycle arrest in human T24 cells assessed as reduction in Cyclin E level after 24 hrs by Western blotting analysis; assay type: functional, cell-based; conditions: T-24; summary of the method: as §2
[16] = Cell cycle arrest in human T24 cells assessed as accumulation at G2 phase at 20 uM after 48 hrs by Rnase A/propidium iodide staining-based flow cytometry (reference value: 3.58%); assay type: functional; conditions: T-24; summary of the method: as §3
[17] = tested on: T-24; assay: Induction of apoptosis in human T24 cells assessed as viable cells at 10 uM after 24 hrs by annexin-V-FITC/propidium iodide staining-based flow cytometry (reference value: 93.5%); assay type: functional; conditions: T-24, 24 h, read-out: Activity
[18] = tested on: T-24; assay: Induction of apoptosis in human T24 cells assessed as reduction in Bcl2 protein expression after 6 to 24 hrs by Western blotting analysis; assay type: functional, cell-based
Summary of the method: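 T24 cells exposed at 20 µM for 6, 12 and 24 h, then lysed in ice-cold RIPA with protease and phosphatase inhibitors. Protein was quantified by Bradford, and 30 µg per lane was run on 12% SDS-PAGE and transferred to PVDF. Membranes were blocked 2 h, probed with primary antibody at 4 °C overnight, then HRP secondary (1:2000) for 1 h, with chemiluminescent detection.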

[19] = tested on: T-24; assay: Induction of apoptosis in human T24 cells assessed as cytochrome C accumulation in cytosol at 20 uM after 6 to 24 hrs by Western blotting analysis; assay type: functional, cell-based
[20] = tested on: T-24; assay: Induction of apoptosis in human T24 cells assessed as condensed nuclei after 24 hrs by Hoechst 33258 staining-based fluorescence microscopic analysis relative to control; assay type: functional, cell-based; summary of the method: as §4
[21] = Cell cycle arrest in human T24 cells assessed as accumulation at S phase at 5 uM after 48 hrs by Rnase A/propidium iodide staining-based flow cytometry (reference value: 62%); assay type: functional; conditions: T-24; summary of the method: as §3
[22] = tested on: T-24; assay: Induction of apoptosis in human T24 cells assessed as loss of mitochondrial membrane potential at 5 to 20 uM after 24 hrs by JC-1 staining-based fluorescence microscopic analysis relative to control; assay type: functional, cell-based
Summary of the method: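 T24 cells exposed 24 h at 5, 10 and 20 µM, then given an equal volume of JC-1 staining solution at 37 °C for 20 min and rinsed twice with PBS. Monomer (green, 515–545 nm) and aggregate (red, 570–600 nm) emissions were viewed by fluorescence microscopy. Depolarization was read as a rise in the green/red ratio against untreated control.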

[23] = tested on: T-24; assay: Induction of apoptosis in human T24 cells assessed as membrane blebbing at 5 to 20 uM after 24 hrs by AO/EB staining-based fluorescence microscopic analysis relative to control; assay type: functional, cell-based
Summary of the method: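 T24 cells seeded at 5 × 10^4 cells/mL on cover slips. Medium was replaced with fresh medium containing 10% FBS and compound at 5, 10 or 20 µM for 24 h. Cover slips were inverted onto AO/EB stain and viewed by fluorescence microscopy. Live cells score uniform green, early apoptotic green-yellow, late apoptotic orange, and necrotic orange without condensed chromatin. Untreated cells served as control.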

SMILES: COc1ccc2c(c1)/C(=N\O)C(c1c[nH]c3ccc(OC)cc13)=N2
- IC50 [1]: 7.73 µM
- IC50 [2]: 9.83 µM
- Activity [3]: Dose-dependent effect
- Activity [4]: Dose-dependent effect
- Activity [5]: Active
- Activity [6]: Dose-dependent effect
- Activity [7]: Active
- Activity [8]: 45%
- fold change (FC) [9]: 27.1
- Activity [10]: Dose-dependent effect
- Activity [11]: Dose-dependent effect
- Activity [12]: Dose-dependent effect
- Activity [13]: 11.9%
- fold change (FC) [14]: 8.09
- Activity [15]: Dose-dependent effect
- Activity [16]: 4.67%
- viability at 10 µM [17]: 79.9%
- Activity [18]: Dose-dependent effect
- Activity [19]: Active
- Activity [20]: Dose-dependent effect
- Activity [21]: 51.9%
- Activity [22]: Active
- Activity [23]: Active
